Source: ChEMBL document CHEMBL1123669 (J Med Chem, 1987)

Key:
Phosphodiesterase 3 [1] = molecular target: T1, Phosphodiesterase 3 (Homo sapiens, UniProt Q14432+Q13370); assay: Inhibition of human platelet cAMP phosphodiesterase at 10e-4 M
Rattus norvegicus [2] = species: Rattus norvegicus; assay: Inhibition of rat heart cAMP phosphodiesterase
Phosphodiesterase 3 [3] = molecular target: T1, Phosphodiesterase 3; assay: In vitro inhibition of cyclic AMP phosphodiesterase from human platelets.
Rattus norvegicus [4] = species: Rattus norvegicus; assay: Inhibition of rat heart cAMP phosphodiesterase (weak partial inhibition)
Homo sapiens = species: Homo sapiens; assay: Inhibition of ADP-induced platelet aggregation; type: functional
How it was run: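 Human citrated PRP (200g, 15 min, room temperature), aspirin-free donors. Compound in DMF or Me2SO preincubated 5 min with stirred PRP at 37 °C. Aggregation induced by 5 μM ADP, followed turbidimetrically. Repeated at least twice with different donors; IC50 graphical.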

| IC50 (Phosphodiesterase 3 [1]) [µM] | IC25 (Rattus norvegicus [2]) [µM] | IC50 (Phosphodiesterase 3 [3]) [µM] | IC25 (Rattus norvegicus [4]) [µM] | IC50 (Homo sapiens) [µM] | Compound |
| --- | --- | --- | --- | --- | --- |
| 35 | – | – | – | – | COc1ccc2c(c1)CNC(=O)N2 |
| – | 1.5 | 1.35 | – | – | CN(C(=O)CCCOc1ccc2c(c1)CCC(=O)N2)C1CCCCC1 |
| – | > 30 | 4.4 | – | – | CN(C(=O)CCCOc1ccc2[nH]c(=O)oc(=O)c2c1)C1CCCCC1 |
| – | – | – | > 100 | 2.6 | O=C1CN2Cc3c(ccc(Cl)c3Cl)N=C2N1 [ANAGRELIDE] |
| – | 1 | 1.15 | – | – | CN(C(=O)CCCOc1ccc2c(c1)COC(=O)N2)C1CCCCC1 |
| – | 0.38 | 0.19 | – | – | CN(C(=O)CCCOc1ccc2c(c1)CSC(=O)N2)C1CCCCC1 |
| – | 1.3 | 1.15 | – | – | CN(C(=O)CCCOc1ccc2[nH]c(=O)[nH]c(=O)c2c1)C1CCCCC1 |
| – | – | 13 | – | – | COc1ccc2c(c1)CSC(=O)N2 |
| – | 0.6 | 0.01 | – | 0.11 | CN(C(=O)CCCOc1ccc2c(c1)CN1CC(=O)NC1=N2)C1CCCCC1 [LIXAZINONE] |
| – | 1.4 | 1.8 | – | – | CN(C(=O)CCCOc1ccc2c(c1)SCC(=O)N2)C1CCCCC1 |
| – | > 10 | 10 | – | – | CN(C(=O)CCCOc1ccc2nc(O)sc2c1)C1CCCCC1 |
| – | 0.32 | 0.29 | – | 62 | CCCCCCOc1ccc2c(c1)CN1CC(=O)NC1=N2 |
| – | – | 21 | – | – | COc1ccc2nc(O)sc2c1 |
| – | – | 1.5 | – | 4 | COc1ccc2c(c1)CN1CC(=O)NC1=N2 |
| – | 0.88 | 1.3 | – | – | CN(C(=O)CCCOc1ccc2c(c1)CNC(=O)N2)C1CCCCC1 |
| – | – | 100 | – | – | COc1ccc2c(c1)COC(=O)N2 |
| – | 0.7 | – | – | 1.9 | CN(C(=O)CCCOc1ccc2[nH]c(=O)ccc2c1)C1CCCCC1 [CILOSTAMIDE] |
| – | 50 | 3.6 | – | – | CN(C(=O)CCCOc1ccc2c(c1)C(=O)NCC(=O)N2)C1CCCCC1 |
| – | 1.3 | 3.4 | – | – | CN(C(=O)CCCOc1ccc2c(c1)OCC(=O)N2)C1CCCCC1 |
